Source: ChEMBL document CHEMBL2046270, “The cis-4-amino-L-proline residue as a scaffold for the synthesis of cyclic and linear endomorphin-2 analogues” (J Med Chem, 2012)

Tests used:
[1] = target: Delta-type opioid receptor (Mus musculus) (UniProt P32300); assay: Agonist activity at delta opioid receptor in ICR mouse vas deferens assessed as inhibition of electrically-stimulated muscle contraction at 1 uM after 3 mins; format: functional, tissue-based
Summary of the method: (§1)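 Transmurally stimulated tissue (0.1 Hz; 2.0 ms pulses MVD, 0.4 ms GPI; supramaximal voltage) from male ICR mice (25−30 g) or male Hartley guinea pigs (150−400 g; ileum longitudinal muscle-myenteric plexus), in 37 °C oxygenated Krebs bicarbonate (Mg-free for MVD), tension 0.5 g MVD / 1 g GPI. Agonist in contact 3 min, then washout; percent inhibition of contraction at single concentration.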

[2] = target: Delta-type opioid receptor (Homo sapiens, UniProt P41143); assay: Displacement of [3H]-DPDPE from human delta opioid receptor expressed in HN9.10 cells after 3 hrs by scintillation counting; format: cell-based
Delta-type opioid receptor, sequence (P41143 whole entry): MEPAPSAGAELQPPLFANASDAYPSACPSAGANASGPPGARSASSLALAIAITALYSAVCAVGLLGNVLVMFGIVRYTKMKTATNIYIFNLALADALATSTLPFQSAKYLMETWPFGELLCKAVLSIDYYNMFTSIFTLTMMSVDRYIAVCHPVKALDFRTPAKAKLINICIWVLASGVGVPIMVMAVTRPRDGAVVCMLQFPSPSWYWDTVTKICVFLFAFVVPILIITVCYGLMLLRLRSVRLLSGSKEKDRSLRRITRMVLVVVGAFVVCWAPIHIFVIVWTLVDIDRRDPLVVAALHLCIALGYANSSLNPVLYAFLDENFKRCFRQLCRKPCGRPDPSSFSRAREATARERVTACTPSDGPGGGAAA
Summary of the method: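 Membranes from transfected HN9.10 cells expressing MOR or DOR, in 50 mM Tris pH 7.4 with bacitracin, bestatin, captopril, PMSF, BSA. 50 μg membrane with 10 concentrations of test compound and 1.0 nM [3H]DAMGO (MOR) or [3H]DPDPE (DOR); nonspecific with 10 μM naloxone. 25 °C, 3 h, duplicate; GF/B filtration, scintillation counting; Ki by Cheng–Prusoff.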

[3] = target: Kappa-type opioid receptor (Homo sapiens, UniProt P41145); assay: Displacement of [3H]-U69593 from human kappa opioid receptor expressed in CHO cells after 60 mins by scintillation counting; format: cell-based
Kappa-type opioid receptor, sequence (P41145 whole entry): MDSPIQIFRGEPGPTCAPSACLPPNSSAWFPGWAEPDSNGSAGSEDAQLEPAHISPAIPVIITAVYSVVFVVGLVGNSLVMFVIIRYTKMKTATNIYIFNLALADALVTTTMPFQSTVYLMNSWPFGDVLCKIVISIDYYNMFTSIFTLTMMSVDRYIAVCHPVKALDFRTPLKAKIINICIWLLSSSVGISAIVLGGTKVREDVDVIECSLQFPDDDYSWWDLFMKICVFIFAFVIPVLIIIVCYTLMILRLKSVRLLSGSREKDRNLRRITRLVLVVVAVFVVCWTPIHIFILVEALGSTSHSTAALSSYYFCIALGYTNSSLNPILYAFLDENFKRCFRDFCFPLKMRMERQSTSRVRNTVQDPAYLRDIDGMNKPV
Summary of the method: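 Recombinant CHO cell membranes incubated 60 min at room temperature with 3 nM [3H]U69593 and varying ligand concentrations; nonspecific binding with 10 μM naloxone. Rapid filtration, liquid scintillation counting. Ki by Cheng–Prusoff; four independent experiments, each in duplicate.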

[4] = target: Mu-type opioid receptor (Cavia porcellus) (UniProt P97266); assay: Agonist activity at mu opioid receptor in Hartley guinea pig ileum assessed as inhibition of electrically-stimulated muscle contraction at 1 uM after 3 mins; format: functional, tissue-based; summary of the method: as §1
Mu-type opioid receptor (Cavia porcellus), sequence (P97266 whole entry): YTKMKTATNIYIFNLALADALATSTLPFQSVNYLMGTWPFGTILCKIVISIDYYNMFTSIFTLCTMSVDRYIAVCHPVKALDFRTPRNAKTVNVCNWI

Delta-type opioid receptor (Mus musculus), sequence (P32300 whole entry): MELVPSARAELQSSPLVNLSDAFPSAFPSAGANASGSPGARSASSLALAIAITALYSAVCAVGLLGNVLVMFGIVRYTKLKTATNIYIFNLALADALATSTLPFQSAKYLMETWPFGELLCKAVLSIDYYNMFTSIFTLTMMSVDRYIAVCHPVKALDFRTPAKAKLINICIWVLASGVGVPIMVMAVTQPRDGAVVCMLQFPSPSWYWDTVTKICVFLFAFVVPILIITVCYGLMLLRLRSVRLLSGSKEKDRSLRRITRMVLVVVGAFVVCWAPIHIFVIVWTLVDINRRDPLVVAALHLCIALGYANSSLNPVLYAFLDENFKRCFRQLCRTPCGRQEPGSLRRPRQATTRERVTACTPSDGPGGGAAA

| Structure (SMILES) | inhibition [1] [%] | Ki [2] | Ki [3] | inhibition [4] [%] |
| --- | --- | --- | --- | --- |
| Br.NC(=O)[C@H](Cc1ccccc1)NC(=O)[C@H](Cc1ccccc1)NC(=O)[C@@H]1C[C@H](N)CN1C(=O)[C@@H](N)Cc1ccc(O)cc1 | 20 | Not Active | Not Active | – |
| Br.N[C@H]1C[C@@H](C(=O)N[C@@H](Cc2ccccc2)C(=O)N[C@@H](Cc2ccccc2)C(=O)O)N(C(=O)[C@@H](N)Cc2ccc(O)cc2)C1 | 3.6 | – | Not Active | 0 |
| N[C@@H](Cc1ccc(O)cc1)C(=O)N1C[C@@H]2C[C@H]1C(=O)N[C@@H](Cc1ccccc1)C(=O)N[C@@H](Cc1ccccc1)C(=O)N2 | 0 | Not Active | Not Active | 1.4 |
